# Measurements taken from ChEMBL document CHEMBL4145471, “New 1,5 and 2,5-disubstituted tetrazoles-dependent activity towards surface barrier of Candida albicans” (Eur J Med Chem, 2018).
# What was measured:
# Candida albicans [1] = assay: Antifungal activity against Candida albicans ATCC 90028 at 16 ug/ml after 18 hrs relative to control; type: functional
# Procedure, shortened: (§1)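 Planktonic broth microdilution per M27-A3 in MOPS-buffered RPMI 1640 (pH 7.0), final inoculum 1.8×10^3 cells/mL, compounds 0.0313–16 µg/mL from 1600 µg/mL stocks in ethanol or DMSO. Incubated at 35°C without agitation; OD405 read at 18 and 48 h. % inhibition was derived from test, sterility (no inoculum) and solvent growth-control wells. Amphotericin B at 0.5 µg/mL served as the 100% control.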
# Candida albicans [2] = assay: Antifungal activity against Candida albicans ATCC 90028 at 8 ug/ml after 48 hrs relative to control; type: functional; procedure, shortened: as §1
# Candida albicans [3] = assay: Antifungal activity against Candida albicans ATCC 90028 at 4 ug/ml after 18 hrs relative to control; type: functional; procedure, shortened: as §1
# Candida albicans [4] = assay: Antifungal activity against Candida albicans ATCC 90028 at 4 ug/ml after 48 hrs relative to control; type: functional; procedure, shortened: as §1
# Candida albicans [5] = assay: Antifungal activity against Candida albicans ATCC 90028 at 2 ug/ml after 48 hrs relative to control; type: functional; procedure, shortened: as §1
# Candida albicans [6] = assay: Antifungal activity against Candida albicans ATCC 90028 at 1 ug/ml after 48 hrs relative to control; type: functional; procedure, shortened: as §1
# Candida albicans [7] = assay: Antifungal activity against Candida albicans ATCC 90028 at 0.5 ug/ml after 18 hrs relative to control; type: functional; procedure, shortened: as §1
# Candida albicans [8] = assay: Antifungal activity against Candida albicans ATCC 90028 at 0.25 ug/ml after 18 hrs relative to control; type: functional
# Procedure, shortened: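 Fluconazole (water stock, diluted in RPMI 1640) tested by CLSI M27-A3 broth microdilution against C. albicans ATCC 90028. Inoculum 1.8×10^3 cells/mL in RPMI 1640 buffered with MOPS, pH 7.0. Incubation at 35°C without agitation, read at 18 and 48 h. Growth by OD405 and visually; inhibition % calculated against solvent growth-control wells after subtracting sterility-control wells.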
# Candida albicans [9] = assay: Antifungal activity against Candida albicans ATCC 90028 at 0.0625 ug/ml after 18 hrs relative to control; type: functional
# Candida albicans [10] = assay: Synergistic antifungal activity against Candida albicans ATCC 90028 at 20 ug/ml after 48 hrs in presence of 5 ug/ml fluconazol by checkerboard assay relative to control; type: functional
# Procedure, shortened: (§2)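 Checkerboard in C. albicans ATCC 90028, inoculum prepared per CLSI M27-A3 in RPMI. Fluconazole serially diluted 80-1.25 µg/mL across the plate against the partner compound at 80-1.25 µg/mL final. Incubated 48 h at 35°C. Metabolic activity read by XTT reduction at 475 nm (660 nm reference), given as % of the untreated growth control.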
# Candida albicans [11] = assay: Synergistic antifungal activity against Candida albicans ATCC 90028 at 20 ug/ml after 48 hrs in presence of 2.5 ug/ml fluconazol by checkerboard assay relative to control; type: functional
# Procedure, shortened: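 Checkerboard microdilution (M27-A3) on C. albicans ATCC 90028 in RPMI 1640: fluconazole (80-1.25 µg/mL) crossed with tetrazole (80-1.25 µg/mL final), incubated at 35°C for 48 h. Growth by OD405 at 18 and 48 h, endpoint taken as 100% inhibition. FIC index = sum of the two agents' FICs; <1 synergism, >1 antagonism.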
# Candida albicans [12] = assay: Synergistic antifungal activity against Candida albicans ATCC 90028 at 10 ug/ml after 48 hrs in presence of 40 ug/ml fluconazol by checkerboard assay relative to control; type: functional
# Procedure, shortened: (§3)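 Checkerboard per M27-A3 against ATCC 90028: fluconazole at 80–1.25 µg/mL horizontally and partner compound at 80–1.25 µg/mL vertically, 100 µL yeast inoculum per well, 35°C for 48 h. After 48 h, metabolic activity was measured by XTT reduction at 475 nm (660 nm reference) relative to untreated growth control. FIC index is the sum of the FICs; <1 was defined as synergism and >1 as antagonism.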
# Candida albicans [13] = assay: Synergistic antifungal activity against Candida albicans ATCC 90028 at 10 ug/ml after 48 hrs in presence of 20 ug/ml fluconazol by checkerboard assay relative to control; type: functional; procedure, shortened: as §3
# Candida albicans [14] = assay: Synergistic antifungal activity against Candida albicans ATCC 90028 at 10 ug/ml after 48 hrs in presence of 5 ug/ml fluconazol by checkerboard assay relative to control; type: functional; procedure, shortened: as §3
# Candida albicans [15] = assay: Synergistic antifungal activity against Candida albicans ATCC 90028 at 5 ug/ml after 48 hrs in presence of 80 ug/ml fluconazol by checkerboard assay relative to control; type: functional; procedure, shortened: as §2
# Candida albicans [16] = assay: Synergistic antifungal activity against Candida albicans ATCC 90028 at 1.25 ug/ml after 48 hrs in presence of 10 ug/ml fluconazol by checkerboard assay relative to control; type: functional; procedure, shortened: as §3
# Candida albicans [17] = assay: Antifungal activity against Candida albicans ATCC 90028 assessed as inhibition of metabolic activity at 1.25 ug/ml after 48 hrs in presence of 20 ug/ml fluconazol by XTT assay relative to control; type: functional; details: values are per cent of control
# Procedure, shortened: (§4)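 Checkerboard against strain ATCC 90028, inoculum per M27-A3: fluconazole 80-1.25 µg/mL on one axis, tetrazole 80-1.25 µg/mL on the other. Plates at 35°C for 48 h, then XTT metabolic reduction read at 475 nm (660 nm reference). Activity is the drop in mean absorbance against untreated growth control. FICs and their summed FIC index are taken at 50% reduction in metabolic activity.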
# Candida albicans [18] = assay: Antifungal activity against Candida albicans ATCC 90028 after 48 hrs in presence of fluconazol by XTT assay; type: functional; details: ATCC 90028, 48 h; procedure, shortened: as §4
# Candida albicans [19] = assay: Antifungal activity against Candida albicans ATCC 90028 assessed as metabolic activity at 80 ug/ml after 48 hrs in presence of 10 ug/ml fluconazol by XTT assay relative to control
# Candida albicans [20] = assay: Antifungal activity against Candida albicans ATCC 90028 assessed as metabolic activity at 40 ug/ml after 48 hrs in presence of 80 ug/ml fluconazol by XTT assay relative to control
# Candida albicans [21] = assay: Antifungal activity against Candida albicans ATCC 90028 assessed as metabolic activity at 40 ug/ml after 48 hrs in presence of 20 ug/ml fluconazol by XTT assay relative to control
# Candida albicans [22] = assay: Antifungal activity against Candida albicans ATCC 90028 assessed as metabolic activity at 40 ug/ml after 48 hrs in presence of 10 ug/ml fluconazol by XTT assay relative to control
# Candida albicans [23] = assay: Antifungal activity against Candida albicans ATCC 90028 assessed as metabolic activity at 40 ug/ml after 48 hrs in presence of 2.5 ug/ml fluconazol by XTT assay relative to control
# Candida albicans [24] = assay: Antifungal activity against Candida albicans ATCC 90028 assessed as metabolic activity at 20 ug/ml after 48 hrs in presence of 2.5 ug/ml fluconazol by XTT assay relative to control
SMILES,Activity (Candida albicans [1]),Activity (Candida albicans [2]),Activity (Candida albicans [3]),Activity (Candida albicans [4]),Activity (Candida albicans [5]),Activity (Candida albicans [6]),Activity (Candida albicans [7]),Activity (Candida albicans [8]),Activity (Candida albicans [9]),growth inhibition (GI) (Candida albicans [10]),growth inhibition (GI) (Candida albicans [11]),growth inhibition (GI) (Candida albicans [12]),growth inhibition (GI) (Candida albicans [13]),growth inhibition (GI) (Candida albicans [14]),growth inhibition (GI) (Candida albicans [15]),growth inhibition (GI) (Candida albicans [16]),residual activity (Candida albicans [17]),MIC (Candida albicans [18]),Metabolic activity (Candida albicans [19]),Metabolic activity (Candida albicans [20]),further results
ClCCCn1nnnc1-c1ccccc1Cl,99.62%,99.06%,99.62%,99.41%,99.14%,98.22%,98.4%,99.96%,99.9%,99.02%,99.25%,99.29%,99.61%,98.9%,99.34%,99.66%,60.65%,80 µg/mL,73.98%,63.62%,Metabolic activity (Candida albicans [21]): 74.1%; Metabolic activity (Candida albicans [22]): 70.86%; Metabolic activity (Candida albicans [23]): 75.66%; Metabolic activity (Candida albicans [24]): 81.5%
CCOC(=O)CCn1nnc(-c2ccccc2)n1,99.95%,98.86%,99.96%,99.68%,99.7%,97.51%,98.97%,98.4%,99.57%,98.72%,99.63%,99.34%,99.46%,98.97%,99.61%,99.65%,62.2%,80 µg/mL,52.64%,55.99%,Metabolic activity (Candida albicans [21]): 54.82%; Metabolic activity (Candida albicans [22]): 56.45%; Metabolic activity (Candida albicans [23]): 61.61%; Metabolic activity (Candida albicans [24]): 80.61%
Cc1ccc(-c2nnn(CCCN3CCOCC3)n2)cc1,99.87%,99.39%,99.75%,99.45%,98.3%,96.58%,98.99%,98.25%,99.5%,98.27%,99.31%,98.78%,98.99%,98.12%,99.47%,99.59%,100%,20 µg/mL,11.87%,66.33%,Metabolic activity (Candida albicans [21]): 54.14%; Metabolic activity (Candida albicans [22]): 28.26%; Metabolic activity (Candida albicans [23]): 26.03%; Metabolic activity (Candida albicans [24]): 71.88%
